Source: ChEMBL document CHEMBL1255227, “Novel pyridylmethylamines as highly selective 5-HT(1A) superagonists” (J Med Chem, 2010)
pEC50, pKi: −log10 of the molar value.

Tests used:
[1] = Displacement of [3H]WAY-100635 from 5-HT1A receptor in pig cortex membranes; assay type: cell membranes, Sus scrofa
[2] = biological target: T1, 5-hydroxytryptamine receptor 1A (Homo sapiens, UniProt P08908); assay: Intrinsic activity at human 5-HT1A receptor expressed in CHO cells assessed as increase of serotonin-induced [35S]GTPgammaS binding; assay type: functional, cell-based
T1 sequence (P08908 whole entry): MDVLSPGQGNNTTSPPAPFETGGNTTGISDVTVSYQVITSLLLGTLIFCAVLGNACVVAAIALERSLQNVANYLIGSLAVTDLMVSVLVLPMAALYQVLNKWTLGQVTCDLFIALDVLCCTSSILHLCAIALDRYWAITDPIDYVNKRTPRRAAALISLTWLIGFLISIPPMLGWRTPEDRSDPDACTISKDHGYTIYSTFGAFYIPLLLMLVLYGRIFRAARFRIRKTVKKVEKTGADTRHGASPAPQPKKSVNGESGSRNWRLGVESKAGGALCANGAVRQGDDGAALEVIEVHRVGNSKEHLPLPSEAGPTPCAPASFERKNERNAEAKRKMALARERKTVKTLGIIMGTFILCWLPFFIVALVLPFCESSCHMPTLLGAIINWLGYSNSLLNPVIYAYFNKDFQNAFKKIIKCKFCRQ
Method in brief: (§1)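 Membranes from CHO cells stably expressing human 5-HT1A were incubated with 0.1 nM [35S]GTPγS and test compound at eight concentrations (0.01-10000 nM), in hexaduplicate. Values come from a mean curve of four experiments. Emax is expressed relative to the maximal serotonin effect.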

[3] = biological target: T2, 5-hydroxytryptamine receptor 1A (Homo sapiens) (UniProt P08908); assay: Intrinsic activity at human 5-HT1A receptor expressed in CHO cells assessed as increase of serotonin-induced [35S]GTPgammaS binding relative to serotonin; assay type: functional, cell-based; method in brief: as §1
T2 sequence (whole entry): T1 sequence (P08908 whole entry)

SMILES | pKi [1] | pEC50 [2] | Emax [3]
Cc1ccc(CNCC2(F)CCN(C(=O)C34CC5CC(C)(CC(C)(C5)C3)C4)CC2)nc1 | 6.33 | – | –
Cc1ccc(CNCC2(F)CC3CCC(C2)N3C(=O)c2ccccc2)nc1 (stereo unspecified) | 6.47 | – | –
Cc1ccc(CNC[C@@]2(O)C[C@H]3CC[C@@H](C2)N3C(=O)c2ccccc2)nc1 (stereo in doubt; 34) [listing 1 of 2 here] | 7.00 | 6.57 | –
Cc1ccc(CNCC2(F)CCN(C(=O)c3ccc(-c4cccs4)s3)CC2)nc1 | 6.38 | – | –
Cc1ccc(CNCC2(F)CCN(C(=O)c3scc4c3CCCC4)CC2)nc1 | 7.70 | 7.07 | 104%
Cc1ccc(CNCC2(F)CCN(C(=O)C34CC5CC(CC3C5)C4)CC2)nc1 | 7.96 | 7.33 | 96%
Cc1ccc(CNCC2(F)CCN(C(=O)c3sccc3Br)CC2)nc1 | 7.49 | 7.70 | 104%
Cc1ccc(CNCC2(F)CCN(C(=O)c3cc(C)cs3)CC2)nc1 | 8.08 | 7.70 | 101%
Cc1ccc(CNCC2(F)CCN(C(=O)c3sccc3C)CC2)nc1 | 7.59 | 7.46 | 96%
Cc1ccc(CNCC2(F)CCN(C(=O)c3cc4ccccc4o3)CC2)nc1 | 7.19 | 7.47 | 87%
Cc1ccc(CNCC2(F)CCN(C(=O)c3ccc4ccccc4c3)CC2)nc1 | 7.82 | 7.28 | 110%
COc1c(C(=O)N2CCC(F)(CNCc3ccc(C)cn3)CC2)csc1Cl | 7.74 | 7.30 | 102%
Cc1ccc(CNCC2(F)CCN(C(=O)C34CCCC(CCC3)C4)CC2)nc1 | 7.72 | 7.59 | 96%
Cc1ccc(CNCC2(F)CCN(C(=O)c3cc4ccccc4[te]3)CC2)nc1 | 7.29 | 7.44 | 46%
Cc1ccc(CNCC2(F)CCN(C(=O)c3ccsc3)CC2)nc1 | 7.57 | 7.92 | 95%
Cc1ccc(CNCC2(F)CCN(C(=O)c3ccsc3Br)CC2)nc1 | 7.80 | – | –
Cc1ccc(CNCC2(O)CCN(C(=O)c3ccccc3)CC2)nc1 | 7.10 | – | –
Cc1ccc(CNCC2(O)CCN(C(=O)c3ccsc3)CC2)nc1 | 6.92 | – | –
Cc1ccc(CNCC2(F)CCN(C(=O)c3ccc(Br)s3)CC2)nc1 | 7.72 | 7.52 | 95%
Cc1ccc(CNCC2(F)CCN(C(=O)C34CC5CC(CC(Cl)(C5)C3)C4)CC2)nc1 | 7.04 | 7.32 | 91%
Cc1ccc(CNCC2(F)CCN(C(=O)c3cc4ccccc4[nH]3)CC2)nc1 | 7.03 | – | –

SMILES | pKi [1] | pEC50 [2] | Emax [3]
Cc1ccc(CNC[C@@]2(O)C[C@H]3CCC[C@@H](C2)N3C(=O)c2ccccc2)nc1 (stereo in doubt; 43) | 5.80 | – | –
Cc1ccc(CNCC2(F)CCN(C(=O)c3ccc4[nH]ccc4c3)CC2)nc1 | 6.42 | 7.00 | 94%
Cc1ccc(CNCC2(F)CCN(C(=O)c3cccc(-c4ccccc4)c3)CC2)nc1 | 7.16 | – | –
Cc1ccc(CNCC2(O)CC3CCC(C2)N3C(=O)c2ccc(F)c(Cl)c2)nc1 (stereo unspecified) | 7.77 | 7.74 | 121%
Cc1ccc(CNCC2(F)CCN(C(=O)C34CC5CC(CC(Br)(C5)C3)C4)CC2)nc1 | 6.92 | – | –
Cc1ccc(CNCC2(F)CCN(C(=O)c3ccc4[nH]nnc4c3)CC2)nc1 | 6.04 | – | –
Cc1ccc(CNCC2(F)CCN(C(=O)c3cc4cc(Br)ccc4s3)CC2)nc1 | 6.66 | – | –
Cc1ccc(CNCC2(F)CCN(C(=O)C34CC5CC(C3)CC(C(F)(F)C(F)C(F)(F)F)(C5)C4)CC2)nc1 (stereo unspecified) | 5.89 | – | –
Cc1ccc(CNCC2(O)CCN(C(=O)c3ccc(F)c(Cl)c3)CC2)nc1 | 7.96 | 8.18 | 109%
Cc1ccc(CNCC2(F)CCN(C(=O)c3ccc4[nH]cnc4c3)CC2)nc1 | 5.46 | – | –
Cc1ccc(CNCC2(F)CCN(C(=O)c3ccc[nH]3)CC2)nc1 | 6.18 | – | –
Cc1ccc(CNCC2(F)CCN(C(=O)c3cc(Br)c(Br)o3)CC2)nc1 | 8.05 | – | –
COc1c(C(=O)N2CCC(F)(CNCc3ccc(C)cn3)CC2)csc1Br | 7.77 | 7.21 | 95%
Cc1ccc(CNC[C@@]2(O)C[C@H]3CC[C@@H](C2)N3C(=O)c2ccccc2)nc1 (stereo in doubt; 38) [listing 1 of 2 here] | – | – | < 10%
Cc1ccc(CNCC2(F)CCN(C(=O)c3ccoc3)CC2)nc1 | 6.74 | 6.62 | 99%
CSc1ccc(C(=O)N2CCC(F)(CNCc3ccc(C)cn3)CC2)s1 | 7.74 | 7.27 | 91%
Cc1ccc(CNCC2(F)CCN(C(=O)c3ccc(Cl)s3)CC2)nc1 | 7.68 | 7.34 | 101%
Cc1ccc(CNCC2(F)CCN(C(=O)c3ccccc3-c3ccccc3)CC2)nc1 | 6.48 | – | –
Cc1ccc(CNCC2(F)CCN(C(=O)c3cc(Br)c(Br)s3)CC2)nc1 | 8.32 | – | –
Cc1ccc(CNCC2(F)CCN(C(=O)c3cc4ccsc4s3)CC2)nc1 | 7.34 | 7.41 | 103%
Cc1ccc(CNCC2(F)CCN(C(=O)c3coc(Br)c3)CC2)nc1 | 7.59 | – | –

SMILES | pKi [1] | pEC50 [2] | Emax [3]
Cc1ccc(CNCC2(F)CCN(C(=O)c3cc4sccc4s3)CC2)nc1 | 7.43 | 6.89 | 100%
Cc1ccc(CNCC2(F)CCN(C(=O)c3ccc(C)s3)CC2)nc1 | 7.85 | 7.38 | 104%
Cc1ccc(CNCC2(F)CCN(C(=O)c3sccc3-n3cccc3)CC2)nc1 | 6.44 | – | –
Cc1ccc(CNCC2(F)CCN(C(=O)c3cnn4ccccc34)CC2)nc1 | 7.03 | 6.51 | 96%
Cc1ccc(CNCC2(F)CCN(C(=O)c3cc[nH]n3)CC2)nc1 | 6.04 | – | –
Cc1ccc(CN(C)CC2(F)CCN(C(=O)c3ccc(F)c(Cl)c3)CC2)nc1 | 7.13 | 8.07 | 77%
Cc1ccc(CNCC2(F)CC3CCC(C2)N3C(=O)c2ccc(F)c(Cl)c2)nc1 (stereo unspecified) | 6.96 | – | –
COc1cscc1C(=O)N1CCC(F)(CNCc2ccc(C)cn2)CC1 | 7.25 | 7.00 | 93%
Cc1ccc(CNCC2(F)CCN(C(=O)C3CCc4ccccc4C3)CC2)nc1 (stereo unspecified) | 6.80 | – | –
Cc1ccc(CNCC2(F)CCN(C(=O)C34CC5CC(C)(CC(Br)(C5)C3)C4)CC2)nc1 (stereo unspecified) | 6.34 | – | –
Cc1ccc(CNCC2(F)CCN(C(=O)c3cc4ccc3CCc3ccc(cc3)CC4)CC2)nc1 | 6.49 | – | –
Cc1ccc(CNCC2(F)CCN(C(=O)c3ccc(-c4ccccc4)s3)CC2)nc1 | 6.30 | – | –
Cc1ccc(CNC[C@@]2(O)C[C@H]3CCC[C@@H](C2)N3C(=O)c2ccccc2)nc1 (stereo in doubt; 41) | 6.82 | – | –
Cc1ccc(CNC[C@@]2(O)C[C@H]3CC[C@@H](C2)N3C(=O)c2ccccc2)nc1 (stereo in doubt; 34) [listing 2 of 2 here] | – | – | 113%
CCC12CC3CC(C1)CC(C(=O)N1CCC(F)(CNCc4ccc(C)cn4)CC1)(C3)C2 | 7.54 | – | –
Cc1ccc(CNCC2(F)CCN(C(=O)c3ccc(-c4ccccn4)s3)CC2)nc1 | 6.33 | – | –
Cc1ccc(CNCC2(F)CC3CCC(C2)N3C(=O)c2ccsc2)nc1 (stereo unspecified) | 6.59 | – | –
Cc1ccc(CNCC2(F)CCN(C(=O)c3ccc(-c4ccccc4)cc3)CC2)nc1 | 6.52 | – | –
Cc1ccc(CNC[C@@]2(O)C[C@H]3CC[C@@H](C2)N3C(=O)c2ccccc2)nc1 (stereo in doubt; 38) [listing 2 of 2 here] | 7.20 | – | –
Cc1ccc(CNCC2(F)CCN(C(=O)c3ccc(F)s3)CC2)nc1 | 7.46 | – | –
Cc1ccc(CNCC2(F)CCN(C(=O)c3ccc(-c4csc(C)n4)s3)CC2)nc1 | 6.35 | – | –
